According to ChEMBL document CHEMBL1153988 (J Med Chem, 2009):

Legend:
[1] = tested on: Mus musculus; assay: Anticonvulsant activity in ip dosed CF1 albino mouse assessed as protection against maximal electroshock-induced seizures; format: functional
Procedure, shortened: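 Male CF no. 1 albino mice (18-25 g) were dosed ip in 0.5% methylcellulose and tested by maximal electroshock. Doses were varied to give 3-4 points between 0% and 100% protection. ED50 with 95% confidence interval came from probit analysis.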

[2] = species: Mus musculus; assay: Protective index, ratio of TD50 for CF1 albino mouse to ED50 for maximal electroshock-induced CF1 albino seizure mouse model; format: functional
Procedure, shortened: (§1)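 Ratio of TD50 to ED50 (MES or scMet) in male CF no. 1 mice (18-25 g) given ip doses in 0.5% methylcellulose. TD50 comes from minimal motor impairment: the dose was varied until four points lay between no impairment and all animals impaired. Both TD50 and ED50 were derived by probit analysis with 95% confidence intervals.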

[3] = tested on: Mus musculus; assay: Anticonvulsant activity in ip dosed CF1 albino mouse assessed as protection against scMet-induced seizures; format: functional
Procedure, shortened: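 Adult male CF no. 1 albino mice (18-25 g) dosed ip with compound suspended in 0.5% methylcellulose (0.01 mL/g body weight). Seizures were induced by subcutaneous pentylenetetrazol, given as a 0.85% solution in 0.9% saline. ED50 was found by varying the dose to give 3-4 points between 0% and 100% protection, then probit analysis with 95% confidence intervals.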

[4] = species: Mus musculus; assay: Protective index, ratio of TD50 for CF1 albino mouse to ED50 for scMet-induced CF1 albino seizure mouse model; format: functional; procedure, shortened: as §1
[5] = tested on: Mus musculus; assay: Neurotoxicity in ip dosed CF1 albino mouse assessed as minimal motor impairment; format: toxicity, organism-based; conditions: mouse, in vivo
Procedure, shortened: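 Mice: male CF no. 1 albino (18-25 g), ip dosing in 0.5% methylcellulose. Minimal motor impairment was scored, with doses varied to give four points between no impairment and all animals impaired.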

[6] = tested on: Rattus norvegicus; assay: Anticonvulsant activity in po dosed albino Sprague-Dawley rat assessed as protection against maximal electroshock-induced seizures; format: functional
[7] = species: Rattus norvegicus; assay: Protective index, ratio of TD50 for albino Sprague-Dawley rat to ED50 for maximal electroshock-induced albino Sprague-Dawley rat seizure model; format: functional
Procedure, shortened: (§2)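 Protective index is the rat TD50 (minimal motor impairment) divided by the ED50 in the MES or sc pentylenetetrazol test. Male Sprague-Dawley rats were dosed orally in 0.5% methylcellulose, and both values came from probit analysis.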

[8] = tested on: Rattus norvegicus; assay: Anticonvulsant activity in po dosed albino Sprague-Dawley rat assessed as protection against scMet-induced seizures; format: functional
Procedure, shortened: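 Male Sprague-Dawley albino rats (100-150 g) were dosed orally in 0.5% methylcellulose and tested by MES or by sc pentylenetetrazol (2.82% in 0.9% saline). Doses were varied to give 3-4 points between 0% and 100% protection. ED50 and 95% confidence intervals came from probit analysis.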

[9] = species: Rattus norvegicus; assay: Protective index, ratio of TD50 for albino Sprague-Dawley rat to ED50 for scMet-induced albino Sprague-Dawley rat seizure model; format: functional; procedure, shortened: as §2
[10] = Neurotoxicity in po dosed albino Sprague-Dawley rat assessed as minimal motor impairment; format: toxicity, organism-based; conditions: in vivo
Procedure, shortened: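 Rats: male Sprague-Dawley (100-150 g), oral dosing in 0.5% methylcellulose. Doses were varied to give four points between no minimal motor impairment and all animals impaired. TD50 and 95% confidence intervals came from probit analysis.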

[11] = tested on: Mus musculus; assay: Anticonvulsant activity in ip dosed CF1 albino mouse assessed as protection against 32 mA current-induced seizure by 6Hz psychomotor seizure test; format: functional
Procedure, shortened: (§3)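 In the 6 Hz psychomotor seizure test, male CF no. 1 albino mice (18-25 g) received the compound ip in 0.5% methylcellulose. Stimulation was at 32 or 44 mA. Doses were varied to give 3-4 points between 0% and 100% protection, and ED50 with 95% confidence interval came from probit analysis.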

[12] = species: Mus musculus; assay: Protective index, ratio of TD50 for CF1 albino mouse to ED50 for 32 mA current-induced CF1 albino mouse seizure model; format: functional
Procedure, shortened: (§4)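 Protective index is the mouse TD50 (minimal motor impairment) divided by the 6 Hz test ED50 at 32 or 44 mA. Male CF no. 1 mice were dosed ip in 0.5% methylcellulose, and values came from probit analysis.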

[13] = tested on: Mus musculus; assay: Anticonvulsant activity in ip dosed CF1 albino mouse assessed as protection against 44 mA-current-induced seizure by 6Hz psychomotor seizure test; format: functional; procedure, shortened: as §3
[14] = species: Mus musculus; assay: Protective index, ratio of TD50 for CF1 albino mouse to ED50 for 44 mA-current-induced CF1 albino mouse seizure model; format: functional; procedure, shortened: as §4

## CCCC(CCC)C(N)=O [VALPROMIDE]
[1]
  ED50: 56 mg/kg
[2]
  PI: 1.4
[3]
  ED50: 55 mg/kg
[4]
  PI: 1.5
[5]
  ED50: 81 mg/kg
[6]
  ED50: 32 mg/kg
[7]
  PI: 2.7
[8]
  ED50: 59 mg/kg
[9]
  PI: 1.5
[10]
  TD50: 87 mg/kg
[11]
  ED50: 57 mg/kg
[12]
  PI: 1.4
[13]
  ED50: 66 mg/kg
[14]
  PI: 1.2
